MC4R antag cAMP: blocks human MC4R cAMP signaling. inhibition, % at 6.5 µM. 360,000 tested, 0.48% active. MC4R-expressing cells, MTII-stimulated cAMP, LANCE TR-FRET. P32245. AID 540295;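 active means inhibition above its plate's cutoff, the mean of tested wells on that plate plus 3 SD, cut at about 29% in these data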
Target sequence (P32245 whole entry, looked up): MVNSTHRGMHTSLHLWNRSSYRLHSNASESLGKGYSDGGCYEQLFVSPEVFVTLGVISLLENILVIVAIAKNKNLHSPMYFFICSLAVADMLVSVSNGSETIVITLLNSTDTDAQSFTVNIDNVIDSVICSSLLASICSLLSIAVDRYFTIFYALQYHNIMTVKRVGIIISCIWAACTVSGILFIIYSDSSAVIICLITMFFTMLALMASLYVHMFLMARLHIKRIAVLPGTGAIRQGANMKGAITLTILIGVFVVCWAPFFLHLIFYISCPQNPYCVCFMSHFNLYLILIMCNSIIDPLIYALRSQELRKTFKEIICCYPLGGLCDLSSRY
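material = U2OS cells stably expressing human melanocortin 4 receptor (MC4R) | also added = Melanotan II challenge | dosing = single nominal compound dose of 6.5 µM | detection = TR-FRET with Eu-cAMP and labeled anti-cAMP, 671 nm | replication = singlicate | timing = compound 30 min, challenge 1 h, detection 1 h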
MC4R barr agon: agonists of human melanocortin 4 receptor (MC4R) beta-arrestin; P32245; U2OS MC4R beta-arrestin complementation, luminescence; percent of melanotan II response, DMSO zero; activation, % at 8.9 µM; 360,000 tested, 0.98% active; AID 540308;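 active means activation above a per-plate cutoff, the mean activation of sample wells on that plate plus 3 SD, cut at about 8% in these data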
Granule exo inh: blocks lytic granule exocytosis; AID 651702; inhibition, % at 10 µM; TALL-104 LAMP-1 surface exposure, flow cytometry; cells stimulated with thapsigargin and PMA; 360,000 tested, 0.66% active;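 active means inhibition above about 55%, limit read from the data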
A1 inh: inhibitors of the anti-apoptotic protein A1, read as caspase activation; MEF A1-2A-BIM cells, Caspase-Glo 3/7 luminescence, 3 h; percent of clofoctol response, vehicle zero; caspase activation, % (concentration not given with the values); 330,000 tested, 0.066% active; AID 2462;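 active means over half of replicate activation scores above 10%, or exactly half above 10 with the replicate mean above 10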
NTR1 agonist: NTR1 (human) agonism. activation, % at 20 µM. 330,000 tested, 0.17% active. NTR1-U2OS beta-arrestin-GFP spot imaging, agonist mode. P30989. AID 493036;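 active means activation at or above 40% of the spot to cytoplasm intensity ratio, with at least 20 cells analyzed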
sPLA2-III inh: Inhibits HGIII-sPLA2 liposome hydrolysis, primary screen | Q9NZ20 | 370,000 tested, 0.56% active | inhibition, % at 12.2 µM | QFRET BODIPY PC-A2 liposome hydrolysis, fluorescence;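 active means inhibition above mean plus 3 SD of compounds lying within the high and low control bounds, cut at about 19% in these data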
MC4R barr ag: human MC4R beta-arrestin agonism confirmation; shares compounds with MC4R barr agon; U2OS MC4R beta-arrestin recruitment, luminescence; scaled DMSO 0%, Melanotan II 100%; activation, % at 8.9 µM; 2,400 tested, 31% active;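 active means mean activation across replicates above the hit cutoff set in the earlier primary screen, cut at about 8% in these data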
MOR-DOR barr ag: OPRM1-OPRD1 heterodimer agonism counter-screen; AID 602194; U2OS PathHunter beta-arrestin, beta-gal luminescence; percent of deltorphin B response, DMSO zero; shares compounds with MC4R barr agon; 2,400 tested, 5.8% active; activation, % at 9.2 µM;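 active means mean activation across replicates exceeds the hit threshold derived in the earlier primary screen, cut at about 18% in these data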
Hits are given with their value; . = inactive; / = not tested or not shown. An excerpt weighted towards active compounds, which were near 2.5% of everything screened.

SMILES	MC4R antag cAMP	MC4R barr agon	Granule exo inh	A1 inh	NTR1 agonist	sPLA2-III inh	MC4R barr ag	MOR-DOR barr ag
CC(C)n1c(O)c(/C=C2\C=Nc3ccccc32)sc1=Nc1ccccc1	.	13	.	.	.	.	.	.
O=C(NCC1OCCc2ccccc21)c1ccc(NC(=O)c2ccc(Cl)cc2Cl)cc1 (stereo unspecified)	.	15	.	.	.	.	.	.
O=C(Nc1cc(Cl)ccc1Cl)c1ccc(OC(=O)c2ccco2)cc1	.	13	.	.	.	.	.	.
Cc1c(NC(=O)COC(=O)c2cc(-c3ccc(-c4ccccc4)cc3)nc3ccccc23)c(=O)n(-c2ccccc2)n1C	.	18	.	.	/	.	.	.
COC(=O)[C@H]1C[C@@]2(N3CCCC3)c3ccccc3N[C@H]2N1S(=O)(=O)c1ccc([N+](=O)[O-])cc1	/	/	/	/	/	.	/	/
CCCCN(C=O)c1c(CC)nc2ccc(C(=O)N3CCN(C(=O)c4ccco4)CC3)cn12	.	.	.	/	/	.	/	/
O=Nc1c2cc3ccccc3[nH]c-2c2ccccc12	.	10.3	.	/	/	.	.	.
COC(=O)c1cc(-c2ccc(Oc3ccccc3)cc2)c(=O)n2c1CCC2	/	/	/	/	/	.	/	/
COc1cc2nc(N3CCNCC3)nc(N)c2cc1OC	.	.	.	.	.	.	/	/
Cc1nc2ccccn2c1C(=O)NNC(=S)Nc1ccc(Cl)cc1	.	.	.	.	.	.	/	/
Cc1ccc(C2CC(=O)NC(SCCC(C)C)=C2C#N)cc1 (stereo unspecified)	.	9.6	.	.	.	.	.	.
Cc1cc(NC(=O)CSc2nc(-c3cccnc3)ccc2C#N)no1	.	.	.	.	.	.	/	/
Cn1c(Cc2cccs2)nnc1SCC(=O)Nc1ccc2c(c1)OCO2	/	/	/	/	/	.	/	/
COc1ccc(CSc2nnc(SCC(=O)Nc3ccc(S(N)(=O)=O)cc3)s2)cc1	/	/	/	/	/	.	/	/
Cc1ccc2nc(-c3ccc(NC(=O)CSc4nc(N)cc(=O)[nH]4)cc3)sc2c1	.	13	.	.	.	.	.	.
CC/C(Cc1ccccc1)=N/NC(=O)CNC(=O)c1ccc(Cl)cc1Cl	.	.	.	/	.	.	/	/
CC(=O)c1cccc(NC(=S)NC(=O)c2ccc(C)cc2Cl)c1	.	.	.	.	.	.	/	/
Cc1nn(-c2nc3ccccc3s2)c(N)c1Sc1ccc(F)cc1	.	15	.	.	.	.	.	.
COc1ccc2nc(Nc3ccccc3)sc2c1	.	.	.	.	.	.	/	/
COc1ccc(OC)c2sc(NC(=O)CCSc3ccccc3)nc12	.	11	.	.	.	.	.	.
Cc1ccc(NC(=O)c2sc3nc(C)nc(N4CCN(c5ccccn5)CC4)c3c2C)c(C)c1	.	.	.	.	.	.	/	/
COc1ccc(C(=O)Nc2cc(Cl)ccc2OC(=O)c2ccc(OC)cc2)cc1	.	14	.	.	.	/	.	.
CNc1nc(N/N=C/c2cc3c(cc2[N+](=O)[O-])OCO3)nc(Nc2ccccc2)n1	.	25	.	.	.	.	.	.
CCOc1ccc(-n2nnnc2SCC(=O)c2ccccc2)cc1	.	16.0	.	.	.	.	.	.
CC(=O)Nc1nnc(SCC(=O)c2ccc3c(c2)Cc2ccccc2-3)s1	.	11.9	.	.	.	.	.	.
SMILES	MC4R antag cAMP	MC4R barr agon	Granule exo inh	A1 inh	NTR1 agonist	sPLA2-III inh	MC4R barr ag	MOR-DOR barr ag
COCCn1c(=O)[nH]c2cc(C(=O)Nc3ccc(OC)c(Cl)c3)ccc2c1=O	.	.	.	.	.	/	/	/
CCNC(=S)Nc1ccc(-c2nc3ccccc3[nH]2)cc1	.	.	.	.	.	.	/	/
COC(=O)[C@]12C[C@H](CC(=O)NCC3CCCCC3)C(=O)N(Cc3ccccc3)C1=C[C@H](C(C)(C)C)O[C@@H]2C	/	/	/	/	/	.	/	/
C1=NN(c2ccccc2)C=NN1c1ccccc1	.	.	.	/	/	.	/	/
COc1ccccc1-c1cc(C(=O)Nc2cc(C)nn2-c2ccccc2)no1	.	9.9	.	.	.	.	.	.
COc1cc(OC)c2c(O)c3c(=O)cc(C)oc3c(-c3c(OC)cc4cc5c(c(O)c4c3O)C(=O)CC(C)(O)O5)c2c1 (stereo unspecified)	/	/	/	/	/	.	/	/
Cc1ccc(Cn2cc(CN3[C@@H](CC(C)C)COc4cc(Br)ccc4S3(=O)=O)nn2)cc1	/	/	/	/	/	.	/	/
Cc1ccc(NC(=O)Nc2nc3ccccc3s2)cc1NC(=O)Nc1nc2ccccc2s1	.	10	.	.	.	.	10	.
Cc1cc(C)nc(Nc2nc(C(N)Cc3ccc(F)cc3)cs2)n1 (stereo unspecified)	.	.	.	/	/	.	/	/
COCCn1c(=NC(=O)c2sc3ccccc3c2Cl)sc2cc(S(N)(=O)=O)ccc21	.	.	.	.	.	.	/	/
Cc1c(C(=O)NCc2n[nH]c(=S)n2-c2ccc(F)cc2)cccc1[N+](=O)[O-]	.	.	.	.	.	.	/	/
Cc1cc(C)nc(Nc2nc(C(N)Cc3ccc(C(F)(F)F)cc3)cs2)n1 (stereo unspecified)	.	10	.	/	/	.	26	.
C=CCc1ccc(O)c(-c2cc(CC=C)ccc2O)c1	.	9.7	.	.	.	.	.	.
COc1ccc(-c2ccc3c(c2)S(=O)(=O)c2cccc(C(=O)O)c2C3=O)cc1OC	.	.	.	.	.	.	/	/
CCCCCCCCCCCCCCCC[n+]1ccc(/C=N/O)cc1	.	19.8	.	.	.	.	63.7	.
CC1(C)CC(=O)c2cnc(NC(=O)CSC(=S)N3CCCCC3)nc2C1	.	.	.	.	.	.	/	/
COc1ccc(-c2c(C(=O)c3ccccc3)[nH]c(N)c2C(=O)c2c[nH]c3ccccc23)cc1OC	/	/	/	/	/	.	/	/
COc1ccc(C(=O)Nc2cc(-c3ccc(C)cc3)no2)cc1	.	9.8	.	.	.	.	.	.
Nc1ccc(N=Nc2ccc(N)cc2)cc1	.	.	.	.	.	.	/	/
Cc1cc(C)nc(N2CCC(C(=O)Nc3cccc(C(F)(F)F)c3)CC2)n1	.	14.5	.	.	.	.	.	.
COc1ccc(NC(=O)c2ccc(-c3ccccc3C(F)(F)F)o2)cc1	.	10.4	.	.	.	.	.	.
COc1ccc(-c2csc3ncnc(Nc4ccc(O)cc4)c23)cc1	.	14.4	.	.	.	.	.	.
COC(c1ccccc1)c1nnc(CCC(=O)NC2CCCCC2)o1 (stereo unspecified)	.	.	.	.	.	.	/	/
COC(=O)c1cc(=O)n(Cc2ccco2)c(=Nc2ccccc2)s1	/	/	/	/	/	.	/	/
NC(Cc1ccc(Cl)cc1)c1csc(NC(=O)Nc2ccccc2-c2ccccc2)n1 (stereo unspecified)	.	19	.	/	/	.	11	.
